The nature of series [1]: Cmax in Sprague-Dawley rat at 45 mg/kg, po measured upto 24 hrs by LC-MS analysis. Type of series: ADME, organism-based. Also on record: route oral, dose 45 mg/kg, time <=24. The conditions noted are these: in vivo. The gist of the method: (§1)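 Male animals fasted 12 h before dosing. Plasma levels measured by LC-MS, with the prodrug quantified as the parent acid. Mean ± SEM, n = 3.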

The target in series [2] is Programmed cell death protein 1/Programmed cell death 1 ligand 1 (Homo sapiens, UniProt Q9NZQ7). Nature of the series: Inhibition of human PD-1/PD-L1 interaction assessed as blockade activity incubated for 15 mins by HTRF assay. Type of series: protein-complex assay. The gist of the method:
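Tag1-PD-L1 and Tag2-PD-1 proteins preincubated with compound (0.1 nM to 10 μM, triplicate) 15 min at room temperature, then anti-Tag1-Eu³⁺/anti-Tag2-XL665 added for 2 h at room temperature. Excitation 337 nm, emission 665 and […]. Signal taken as 665/615 ratio ×10 000; IC50 fitted from inhibition rates.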
On the technique in general: TR-FRET usually uses a lanthanide donor and a delayed reading to cut background.

Series [3] in a line: AUC (0 to t) in C57BL/6 mouse at 2 mg/kg, iv measured upto 24 hrs by LC-MS analysis. Type of series: ADME, organism-based. Also on record: route intravenous, dose 2 mg/kg, time <=24. The conditions noted are these: in vivo. The gist of the method:
as §1

For series [4], the system named is MC-38. Nature of the series: Antitumor activity against mouse MC38 cells implanted in C57BL/6 mouse assessed as tumor growth inhibition at 150 mg/kg, po measured after 18 days. The class given is functional. The conditions noted are these: MC-38, po, 432 h, time 18 day, read-out: TGI. The gist of the method:
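Female C57BL/6J mice, 8 weeks old, injected dorsally with 1 × 10⁶ MC38 cells in PBS. At 50 mm³, randomized to CMC-Na vehicle, 50, 150 or 300 mg/kg by daily oral gavage. Tumours measured every two days, volume = 0.5 × L × W². Sacrifice after 18 days of treatment. TGI = (1 − Vt/Vv) × 100. n = 8−10.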

The test system of series [5] is MC-38. Nature of the series: Antitumor activity against mouse MC38 cells xenografted in C57BL/6 mouse assessed as reduction in gMDSC cells at 25 mg/kg, po by flow cytometry analysis. The class given is functional, organism-based. The gist of the method: (§2)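 Tumours taken from PD-L1-humanized mice carrying MC38-hPD-L1 tumours and dosed orally at 5 or 25 mg/kg daily. Tissue digested to single cells, red cells lysed with ACK buffer, Fc blocked. Surface stain 60 min for CD45, CD3, CD4, CD8, CD335, CD11b, Ly6G, Ly6C and F4/80, with a viability dye. Intracellular FOXP3 stain after permeabilization. Mean ± SEM, n = 7−8, one-way ANOVA.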
A general note: A flow cytometer gives signals particle by particle.

Series [6] can be described thus: Clearance in C57BL/6 mouse at 2 mg/kg, iv measured upto 24 hrs by LC-MS analysis. The class given is ADME, organism-based. The conditions noted are these: in vivo. The gist of the method: as §1
A short description of series [7]: Tmax in C57BL/6 mouse at 10 mg/kg, po measured upto 24 hrs by LC-MS analysis. The class given is ADME, organism-based. The conditions noted are these: in vivo. The gist of the method: (§3)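 Male Sprague-Dawley rats or C57BL/6 mice fasted 12 h before dosing, given oral (po) or intravenous (iv) doses. Plasma levels measured by LC-MS. Parameters reported as mean ± SEM, n = 3.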

The subject of series [8] is MC-38. Nature of the series: Antitumor activity against mouse MC38 cells xenografted in C57BL/6 mouse assessed as increase in ratio of CD8 positive T cells to CD4 positive T cells at 25 mg/kg, po by flow cytometry analysis. The class given is functional, organism-based. The gist of the method:
as §2

Series [9] concerns MC-38. Nature of the series: Antitumor activity against PD-L1 humanized mouse MC38 cells implanted in PD-L1 humanized C57BL/6 mouse assessed as tumor growth inhibition at 25 mg/kg, po measured after 27 days. Type of series: functional. The settings on record: MC-38, po, 648 h, time 27 day, read-out: TGI. The gist of the method:
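Female PD-L1-humanized C57BL/6 mice, 6 weeks old, injected in the right flank with 1 × 10⁶ MC38-hPD-L1(Tg)-mPDL1(KO) cells in PBS. At 50 mm³ tumours, animals randomized to 0.5% CMC-Na vehicle or drug by daily oral gavage. Tumours measured twice weekly, volume = 0.5 × L × W². Sacrifice on day 27. TGI = (1 − Vt/Vv) × 100. n = 8.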

Series [10] is described as follows: Subacute toxicity in C57BL/6 mouse assessed as mortality at 2000 mg/kg, po observed for 30 days. The class given is organism-based. The conditions noted are these: in vivo, 720 h, time 30 day.
The nature of series [11]: Clearance in Sprague-Dawley rat at 9 mg/kg, iv measured upto 24 hrs by LC-MS analysis. The class given is ADME, organism-based. The conditions noted are these: in vivo. The gist of the method: as §1
Series [12] can be described thus: Toxicity in C57BL/6 mouse assessed as body weight loss at 2000 mg/kg, po observed for 30 days. The conditions noted are these: in vivo, 720 h.
Series [13] can be described thus: Oral bioavailability in Sprague-Dawley rat at 45 mg/kg measured upto 24 hrs by LC-MS analysis. Type of series: ADME, organism-based. The settings on record: in vivo. Summed up: as §3
The nature of series [14]: Acute toxicity in C57BL/6 mouse assessed as body weight loss at 2000 mg/kg, po observed for 30 days. The conditions noted are these: in vivo, 720 h, time 30 day. The class given is organism-based. Summed up:
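Healthy C57BL/6 mice got a single oral 2000 mg/kg dose. Mortality and body weight were then recorded over a 30-day observation period.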

In series [15] the test system is MC-38. Nature of the series: Antitumor activity against mouse MC38 cells xenografted in C57BL/6 mouse assessed as change in regulatory T cells at 25 mg/kg, po by flow cytometry analysis. The class given is functional, organism-based. The gist of the method:
as §2

The test system of series [16] is MC-38. Nature of the series: Antitumor activity against mouse MC38 cells implanted in C57BL/6 mouse assessed as tumor growth inhibition at 50 mg/kg, po measured after 14 days. The settings on record: MC-38, po, 336 h, time 14 day, read-out: TGI. The class given is functional.
The nature of series [17]: Tmax in Sprague-Dawley rat at 9 mg/kg, iv measured upto 24 hrs by LC-MS analysis. Type of series: ADME, organism-based. The conditions noted are these: in vivo. Summed up:
as §3

The nature of series [18]: Half life in C57BL/6 mouse at 2 mg/kg, iv measured upto 24 hrs by LC-MS analysis. The class given is ADME, organism-based. The settings on record: in vivo. Summed up: as §1
A short description of series [19]: Cmax in Sprague-Dawley rat at 9 mg/kg, iv measured upto 24 hrs by LC-MS analysis. The class given is ADME, organism-based. Also on record: route intravenous, dose 9 mg/kg, time <=24. The settings on record: in vivo. The gist of the method:
as §1

A short description of series [20]: Half life in Sprague-Dawley rat at 9 mg/kg, iv measured upto 24 hrs by LC-MS analysis. The settings on record: in vivo. The class given is ADME, organism-based. Summed up: as §1
The nature of series [21]: Toxicity in C57BL/6 mouse assessed as effect on BUN level at 2000 mg/kg, po observed for 30 days. Type of series: organism-based. The conditions noted are these: in vivo, 720 h, time 30 day.
Series [22] in a line: AUC (0 to t) in C57BL/6 mouse at 10 mg/kg, po measured upto 24 hrs by LC-MS analysis. The class given is ADME, organism-based. Also on record: route oral, dose 10 mg/kg, time <=24. The settings on record: in vivo. The gist of the method: as §1
A short description of series [23]: AUC (0 to t) in Sprague-Dawley rat at 9 mg/kg, iv measured upto 24 hrs by LC-MS analysis. The class given is ADME, organism-based. The arrangement: route intravenous, dose 9 mg/kg, time <=24. The settings on record: in vivo. The gist of the method: as §1
Series [24] relates to B16-F10. Nature of the series: Antitumor activity against mouse B16-F10 cells implanted in C57BL/6 mouse assessed as tumor weight at 15 mg/kg, po measured after 18 days (reference value: 1.76 gm). The class given is functional. The settings on record: time 18 day. Summed up:
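Female C57BL/6J mice, 8 weeks old, injected dorsally with 1 × 10⁶ B16-F10 cells in PBS. Daily oral gavage started the same day (day 1), in 0.5% CMC-Na vehicle. Tumour size and body weight recorded daily, volume = 0.5 × L × W². Sacrifice on day 18, tumours excised and weighed. TGI = (1 − Vt/Vv) × 100.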

Structures are written as SMILES. Calls of active or inactive are those of the source.

This is an account of results in ChEMBL document CHEMBL5032502, “Syntheses, Biological Evaluations, and Mechanistic Studies of Benzo[c][1,2,5]oxadiazole Derivatives as Potent PD-L1 Inhibitors with In Vivo Antitumor Activity” (J Med Chem, 2021).

Chain of Programmed cell death protein 1/Programmed cell death 1 ligand 1 (Q15116 whole entry): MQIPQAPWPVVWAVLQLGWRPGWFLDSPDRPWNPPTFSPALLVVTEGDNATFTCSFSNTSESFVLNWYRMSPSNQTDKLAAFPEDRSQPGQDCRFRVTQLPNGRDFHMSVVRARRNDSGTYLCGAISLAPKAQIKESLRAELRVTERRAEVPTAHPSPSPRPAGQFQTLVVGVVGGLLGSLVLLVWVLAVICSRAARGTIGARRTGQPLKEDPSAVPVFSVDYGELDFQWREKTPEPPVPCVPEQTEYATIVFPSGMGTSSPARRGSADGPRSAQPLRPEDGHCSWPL
Chain of Programmed cell death protein 1/Programmed cell death 1 ligand 1 (Q9NZQ7 whole entry): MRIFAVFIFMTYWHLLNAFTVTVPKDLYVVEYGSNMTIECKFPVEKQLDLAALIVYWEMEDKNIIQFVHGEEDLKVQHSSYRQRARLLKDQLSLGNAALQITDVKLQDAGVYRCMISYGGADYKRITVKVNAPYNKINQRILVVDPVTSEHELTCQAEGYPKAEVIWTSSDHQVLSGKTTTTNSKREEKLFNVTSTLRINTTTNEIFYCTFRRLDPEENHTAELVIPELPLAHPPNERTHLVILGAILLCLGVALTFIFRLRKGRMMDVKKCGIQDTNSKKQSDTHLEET

With `CCOC(=O)[C@@H](CO)NCc1cc(Cl)c(OCc2cccc(-c3ccccc3)c2Br)cc1OCc1ccc2nonc2c1.Cl`, the Cmax – broadly, the highest concentration seen after dosing – in series [1] amounted to 488 ng/mL; in series [19] it was 13000 ng/mL. In addition, the half-maximal inhibitory concentration (IC50) (usually the point on the concentration scale where inhibition reaches its midpoint) in series [2] came out at 426 nM. Besides, the AUC(0-t) – broadly, the area under the concentration-time curve up to a stated or last time point – at 24 h in [3] was found to be 1150 ng·h/mL; in [22], 444 ng·h/mL; in series [23], 6280 ng·h/mL. For the same molecule, in [4], the inhibition in vivo at 150 mg/kg was found to be 55.1%. The result in series [5] and in [8] was Active. For the same molecule, the clearance (commonly the rate of elimination divided by the concentration) was 28.7 mL/min/kg in series [6] and 23.8 mL/min/kg in series [11]. Further, the time to peak (Tmax) (as a rule, the time at which the peak concentration occurs) is 1 h in series [7] and 4.8 min in [17]. Also, the inhibition in vivo at 25 mg/kg in series [9] was found to be 32.5%. The Activity result is reported as “Non-Toxic” in [10]; “Non-Toxic” in [12]; “Non-Toxic” in [14]; “Non-Toxic” in series [21]; 1.27 g in series [24]. Besides, the bioavailability (commonly dose-corrected exposure relative to a reference, in per cent) in series [13] stood at 9.12%. Also, the outcome in series [15] was inactive. The inhibition in vivo at 50 mg/kg in [16] turned out to be 50.9%. Besides, the half-life (usually the time needed for the level to fall by half in the phase considered) in [18] was 123 min; in [20] it was 301 min.
